Where “and” joins values, the source holds several entries; their conditions need not be identical. Equal values may be shown once.
Legend:
[1] = target: T1, Muscarinic acetylcholine receptor M2 (Rattus norvegicus, UniProt P10980); assay: Binding affinity at [3H]QNB radiolabeled muscarinic M2 receptor in rat cortex.; assay type: tissue-based
T1 sequence (P10980 whole entry): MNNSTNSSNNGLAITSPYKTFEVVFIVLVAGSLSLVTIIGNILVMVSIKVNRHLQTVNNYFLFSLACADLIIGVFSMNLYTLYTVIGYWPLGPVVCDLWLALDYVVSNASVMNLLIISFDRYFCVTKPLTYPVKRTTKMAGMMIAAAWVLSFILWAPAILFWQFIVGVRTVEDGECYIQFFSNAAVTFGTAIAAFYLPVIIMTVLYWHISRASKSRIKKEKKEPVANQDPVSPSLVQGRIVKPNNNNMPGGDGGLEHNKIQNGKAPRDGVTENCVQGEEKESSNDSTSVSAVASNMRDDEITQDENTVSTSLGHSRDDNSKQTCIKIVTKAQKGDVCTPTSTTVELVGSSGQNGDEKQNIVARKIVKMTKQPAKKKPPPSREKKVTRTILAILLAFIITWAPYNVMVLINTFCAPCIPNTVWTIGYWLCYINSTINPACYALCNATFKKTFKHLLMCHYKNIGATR
Procedure, shortened: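 Cortex from male Wistar rats homogenized in 10 mM NaKPB pH 7.4, diluted 1:3000 (~0.1 mg protein/2.0 mL).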

[2] = target: T2, Muscarinic acetylcholine receptor M2 (Rattus norvegicus) (UniProt P10980); assay: Relative [3H]QNB and [3H]-CD binding to muscarinic M2 receptor
T2 sequence (whole entry): T1 sequence (P10980 whole entry)

[3] = Ratio of [3H]QNB+GppNHp/[3H]-PZ was determined
[4] = target: T1, Muscarinic acetylcholine receptor M2; assay: Binding affinity at [3H]QNB radiolabeled muscarinic M2 receptor in rat heart.
Procedure, shortened: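 Rat heart (male Wistar) minced and Polytron-homogenized in 10 mM NaKPB pH 7.4, spun 4800g 15 min 4 °C, resuspended, gauze-filtered, diluted 1:750 (0.15–0.2 mg protein/2.0 mL). Filtration, scintillation; one-site Ki.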

[5] = target: T1, Muscarinic acetylcholine receptor M2; assay: Binding affinity at [3H]CD radiolabeled muscarinic M2 receptor in rat cortex.; assay type: tissue-based
Procedure, shortened: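 Rat cortex (male Wistar, 200–250 g) homogenized in ice-cold 10 mM Na/K phosphate, pH 7.4, diluted 1:300; ~0.75 mg protein per 2.0 mL. [3H]CD 1 nM, 120 min at 25 °C. Filtration onto PEI-soaked GF/B filters, scintillation counting; Ki from one-site competitive fit.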

[6] = target: T1, Muscarinic acetylcholine receptor M2; assay: Binding affinity at [3H]QNB and GppNHp radiolabeled muscarinic M2 receptor in rat heart.
Procedure, shortened: (§1)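 Washed rat heart membranes (male Wistar; 4800g pellet, 1:750, 0.15–0.2 mg protein/2.0 mL) in 10 mM NaKPB pH 7.4 with Gpp(NH)p 10 μM final. Filter binding, scintillation counting; apparent Ki from one-site fit.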

[7] = target: T3, Muscarinic acetylcholine receptor M1 (Rattus norvegicus, UniProt P08482); assay: Binding affinity at [3H]PZ radiolabeled muscarinic M1 receptor in rat cortex.; assay type: tissue-based
T3 sequence (P08482 whole entry): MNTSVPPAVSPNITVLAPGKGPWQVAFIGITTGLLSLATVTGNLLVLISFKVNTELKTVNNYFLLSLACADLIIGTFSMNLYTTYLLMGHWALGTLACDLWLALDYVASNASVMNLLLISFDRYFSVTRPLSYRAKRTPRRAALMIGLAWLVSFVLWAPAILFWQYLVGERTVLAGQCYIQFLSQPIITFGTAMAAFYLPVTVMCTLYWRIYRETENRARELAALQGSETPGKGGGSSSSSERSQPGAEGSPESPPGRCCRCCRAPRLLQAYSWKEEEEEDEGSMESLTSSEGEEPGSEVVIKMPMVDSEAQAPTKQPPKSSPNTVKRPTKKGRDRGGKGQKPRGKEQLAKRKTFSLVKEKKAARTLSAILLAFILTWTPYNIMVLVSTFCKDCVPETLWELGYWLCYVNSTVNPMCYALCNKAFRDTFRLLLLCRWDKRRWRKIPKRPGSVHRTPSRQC
Procedure, shortened: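 Male Wistar rat cerebral cortex homogenate in ice-cold 10 mM NaKPB pH 7.4, diluted 1:400 (~0.55 mg protein/2.0 mL). [3H]PZ 0.1 nM, 60 min at 25 °C. Filtered on PEI-treated GF/B, scintillation read; apparent Ki by one-site nonlinear regression; one or two determinations.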

[8] = target: Muscarinic receptor M1 and M2 (Rattus norvegicus) (UniProt P08482+P10980); assay: Ratio of [3H]QNB+GppNHp/[3H]-QNB; assay type: protein assay
[9] = target: T1, Muscarinic acetylcholine receptor M2; assay: Tested for binding affinity to [3H]QNB and GppNHp radiolabeled muscarinic M2 receptor in rat heart; procedure, shortened: as §1
[10] = Ratio of [3H]QNB+/[3H]-PZ was determined

Row | SMILES | Ki [1] [µM] | Ratio [2] | Ratio [3] | Ki [4] [µM] | Ki [5] [µM] | Ki [6] [µM] | Ki [7] [µM] | Ratio [8] | Ki [9] [µM] | Ratio [10]
1 | C[C@@H]1CC(=O)N(CC#CCN2CCCC2)C1 | 4.7 | 1.9 | 21 | 13 | 2.5 | 27 | 1.3 | 2 |  | 
2 | C[C@@H]1CCN(CC#CCN(C)C)C1=O | 8.9 | 125 |  | 0.24 | 0.071 | 9.3 | 6.8 |  |  | 
3 | C[C@H]1CC(=O)N(CC#CCN(C)C)C1 | 150 |  |  | > 100 | > 10 | > 100 | 15 | > 100 |  | 
4 | C[C@@H]1CC(=O)N(CC#CCN(C)C)C1 | > 1000 |  |  | > 100 | > 10 | > 100 | > 100 | > 100 |  | 
5 | C[C@H]1CCN(CC#CCN2CCCC2)C1=O | 2.9 |  | 1.5 | 0.11 | 0.055 | 3.3 | 2.2 | 32 |  | 
6 | CC(=O)N(C)C(C)C#CCN1CCCC1 (centres undefined) | 0.08 | 19.5 |  | 0.07 | 0.004 |  | 0.04 | 2.5 and 5.1 and 1.8 | 0.18 | 
7 | CC1CCN(CC#CCN(C)C)C1=O (centres undefined) | 22 | 85 |  | 1.3 | 0.26 | 13 | 212 |  |  | 
8 | CN(C)CC#CCN1CCCC1=O | 2.9 | 460 |  | 0.07 | 0.0063 | 1.6 | 6.8 |  |  | 
9 | C[C@@H]1CCN(CC#CCN2CCCC2)C1=O | 0.43 | 19 |  | 0.09 | 0.023 | 0.43 | 0.25 |  |  | 
10 | CC1CCN(CC#CCN2CCCC2)C1=O (centres undefined) | 0.71 | 48 |  | 0.08 | 0.015 | 1.1 | 0.29 |  |  | 
11 | C[C@H]1CCN(CC#CCN(C)C)C1=O | > 100 |  |  | 21 | 0.63 | 30 | 1080 | 1.4 |  | 
12 | O=C1CCCN1CC#CCN1CCCC1 [OXOTREMORINE] | 0.06 |  |  | 0.005 | 0.0005 | 0.16 | 0.12 |  |  | 
13 | C[N+](C)(C)CC#CCN1CCCC1=O [OXOTREMORINE METHIODIDE] | 0.91 | 1200 |  | 0.06 | 0.00078 | 1.5 | 1.2 |  |  | 
14 | C[C@H]1CC(=O)N(CC#CC[N+](C)(C)C)C1 | > 100 |  |  | 1.9 | 0.45 |  | 108 | 0.23 | > 100 | 
15 | O=C1CCCN1CC#CCN1CCCCC1 | 0.12 | 2.2 | 2.7 | 0.07 | 0.056 | 0.35 | 0.13 | 5 |  | 0.54
16 | C[C@H]1CC(=O)N(CC#CCN2CCCC2)C1 | 2.3 | 1.6 |  | 3.8 | 1.5 | 6 | 0.51 |  |  | 
17 | C[C@@H]1CC(=O)N(CC#CC[N+](C)(C)C)C1 | > 100 |  | 5.7 | 21 | 0.98 | 52 | > 109 | 2.4 |  | 

From ChEMBL document CHEMBL1127058, “The synthesis and biochemical pharmacology of enantiomerically pure methylated oxotremorine derivatives” (J Med Chem, 1993)
